In ChEMBL document CHEMBL3272334, “Folate antagonists. 10. Synthesis and antimalarial effects of 6-[[(aryl and aralkyl)amino]methyl]-2,4-pteridinediamines and -pteridinediamine 8-oxides” (1978):
≈ marks a conversion by molar mass, not a printed value. Calls of active or inactive are those of the source. No cut-off for these calls is given here.

System: Staphylococcus aureus
Assay: Antibacterial activity against Staphylococcus aureus UC-76 assessed as growth inhibition by gradient plate test
Format: functional
Outline: (§1)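 Modified gradient-plate method, in vitro. Panel: Streptococcus faecalis MGH-2, normal S. aureus UC-76, drug-resistant S. aureus S18713, E. coli Vogel, Shigella sonnei C-10.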

Compound | MIC [µg/mL]
Nc1nc(N)c2nc(CN(C=O)c3ccc(Cl)c(Cl)c3)cnc2n1 | 1 (≈ 2.75 µM)

System: Plasmodium gallinaceum
Assay: Antimalarial activity against sporozoite stage of Plasmodium gallinaceum infected in white leghorn cockerel assessed as survival over 30 days at 480 mg/kg, sc administered through peanut oil on day of infection
Format: functional, organism-based
Parameters: dose 480 mg/kg

Compound | Activity
CCOC(=O)c1ccc(N(C)Cc2cnc3nc(N)nc(N)c3n2)cc1 | Active

System: Staphylococcus aureus
Assay: Antibacterial activity against drug-resistant Staphylococcus aureus S18713 assessed as growth inhibition by gradient plate test
Format: functional
Outline: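 In vitro test against a bacterial panel (S. faecalis MGH-2, S. aureus UC-76 and drug-resistant S18713, E. coli Vogel, Shigella sonnei C-10), run as a modified gradient plate procedure.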

Compound | MIC [µg/mL]
Nc1nc(N)c2nc(CN(C=O)c3ccc(Cl)c(Cl)c3)cnc2n1 | 2 (≈ 5.49 µM)

System: Escherichia coli
Assay: Antibacterial activity against Escherichia coli Vogel assessed as growth inhibition by gradient plate test
Format: functional
Outline: as §1

Compound | MIC [µg/mL]
Nc1nc(N)c2nc(CN(C=O)c3ccc(Cl)c(Cl)c3)cnc2n1 | > 25

System: Plasmodium gallinaceum
Assay: Antimalarial activity against sporozoite stage of Plasmodium gallinaceum infected in white leghorn cockerel assessed as survival over 30 days at 120 mg/kg, sc administered through peanut oil on day of infection
Format: functional, organism-based
Parameters: dose 120 mg/kg

Compound | Activity
CCOC(=O)c1ccc(N(C)Cc2cnc3nc(N)nc(N)c3n2)cc1 | Active

System: Shigella sonnei
Assay: Antibacterial activity against Shigella sonnei C-10 assessed as growth inhibition by gradient plate test
Format: functional
Outline: as §1

Compound | MIC [µg/mL]
Nc1nc(N)c2nc(CN(C=O)c3ccc(Cl)c(Cl)c3)cnc2n1 | > 25

System: Plasmodium gallinaceum
Assay: Antimalarial activity against sporozoite stage of Plasmodium gallinaceum infected in white leghorn cockerel assessed as survival over 30 days at 60 mg/kg, sc administered through peanut oil on day of infection
Format: functional, organism-based
Parameters: dose 60 mg/kg

Compound | Activity
CCOC(=O)c1ccc(N(C)Cc2cnc3nc(N)nc(N)c3n2)cc1 | Active

System: Enterococcus faecalis
Assay: Antibacterial activity against Streptococcus faecalis MGH2 assessed as growth inhibition by gradient plate test
Format: functional
Outline: as §1

Compound | MIC [µg/mL]
Nc1nc(N)c2nc(CN(C=O)c3ccc(Cl)c(Cl)c3)cnc2n1 | < 0.25

System: Plasmodium berghei
Assay: Antimalarial activity against drug-sensitive trophozoite stage of Plasmodium berghei infected in mouse assessed as increase in mean survival time up to 640 mg/kg, sc administered 72 hrs post infection
Format: functional, organism-based
Parameters: dose 640 mg/kg

Compound | Activity
CN(Cc1c[n+]([O-])c2nc(N)nc(N)c2n1)c1ccc(Cl)c(Cl)c1 | inactive
Nc1nc(N)c2nc(CNc3ccc(Cl)c(Cl)c3)c[n+]([O-])c2n1 | inactive
CCOC(=O)c1ccc(N(C)Cc2cnc3nc(N)nc(N)c3n2)cc1 | inactive
CN(Cc1c[n+]([O-])c2nc(N)nc(N)c2n1)c1ccc(Cl)cc1 | inactive
CC(C)N(Cc1c[n+]([O-])c2nc(N)nc(N)c2n1)c1ccc(Cl)cc1 | inactive
CCCN(Cc1c[n+]([O-])c2nc(N)nc(N)c2n1)c1ccc(Cl)c(Cl)c1 | inactive
COc1cc(N(C)Cc2c[n+]([O-])c3nc(N)nc(N)c3n2)cc(OC)c1OC | inactive
CN(Cc1c[n+]([O-])c2nc(N)nc(N)c2n1)c1cccc2ccccc12 | inactive
CC(C)N(Cc1c[n+]([O-])c2nc(N)nc(N)c2n1)c1ccc(Cl)c(Cl)c1 | inactive
CCN(Cc1c[n+]([O-])c2nc(N)nc(N)c2n1)c1ccc(OC)cc1 | inactive
CCN(Cc1c[n+]([O-])c2nc(N)nc(N)c2n1)c1ccc(Cl)cc1 | inactive
Nc1nc(N)c2nc(CN(C=O)c3ccc(Cl)c(Cl)c3)cnc2n1 | inactive
